Measured values reported in paper PMC6140336 (Cell, 2018).

Tests used:
[1] = test system: TCR589-transduced 58−/− T cells; assay: IL-2 ELISA, TCR589-transduced cell line; assay type: cell-based, murine; conditions: peptide-pulsed KG-1 APCs or OKT3, 24 hrs, result in words
Method in brief: (§1)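 58−/− cells carrying the TCR were rested overnight in complete RPMI. KG-1 APCs were pulsed with peptide for 2 h or overnight at 37 °C, washed, and mixed 1:1 with the T cells for 24 hrs at 37 °C. Secreted mouse IL-2 was measured by sandwich ELISA (avidin-HRP, TMB, H3PO4 stop) read at 450 and 570 nm. Biological and technical triplicates.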

[2] = test system: TCR55-transduced 58−/− T cells; assay: IL-2 ELISA, TCR55-transduced cell line; assay type: cell-based, murine; conditions: peptide-pulsed KG-1 APCs or OKT3, 24 hrs, result in words
Method in brief: as §1

[3] = test system: SKW3 T cells expressing TCR589; assay: pERK1/2 phospho-flow cytometry, TCR589 cells; assay type: cell-based, human; conditions: peptide-pulsed KG-1 cells or OKT3, 15 minutes, result in words
Method in brief: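 SKW3 cells were rested overnight. Peptide-pulsed KG-1 cells (2 h) were washed and mixed 1:1 with them (125,000 each), then co-cultured 15 min at 37 °C. Cells were fixed in 4% PFA then Cytofix (30 min, 37 °C), permeabilised in ice-cold methanol or Perm Buffer III, and stained 1 h at RT with anti-pERK1/2 (1:50) and anti-CD3. Mean pERK MFI of CD3+ cells by flow. Biological and technical triplicates.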

[4] = test system: SKW3 T cells expressing TCR55; assay: pERK1/2 phospho-flow cytometry, TCR55 cells; assay type: cell-based, human; conditions: peptide-pulsed KG-1 cells or OKT3, 15 minutes, result in words

Q: For “OKT3: anti-CD3 antibody (clone OKT3), non-specific TCR stimulus”, which IL-2 secretion [1] is on record?
A: The IL-2 secretion was “responded similarly”.

Q: What about the IL-2 secretion [2] of the same substance?
A: The IL-2 secretion was “responded similarly”.

Q: What about the “ERK1/2 phosphorylation (pERK)” value [3] of the same substance?
A: Its value is “robust ERK1/2 phosphorylation”.

Q: And the “ERK1/2 phosphorylation (pERK)” value [4]?
A: Its value is “robust ERK1/2 phosphorylation”.
